This is an account of results in ChEMBL document CHEMBL4732273, “In Silico Targeting of the Long Noncoding RNA MALAT1” (ACS Med Chem Lett, 2021).

The source made the active and inactive calls. No cut-off for these calls is given here.

For one assay, the system named is tRNA. In words: Binding affinity to biotinylated-tRNA (unknown origin) at 200 uM measured after 120 secs by Surface plasmon resonance analysis. The format is nucleic-acid assay. The following applies: time 120.0 sec. The method in brief:
(§1)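 The RNA was 3′-biotinylated by ligating pCp-biotin with T4 RNA ligase 1 after dephosphorylation, then immobilized on the SPR chip at 300 RU. Compounds were injected as 50 μL at 200 μM at a 20 μL/min flow rate, followed by 60 s of dissociation. Biotinylated tRNA was immobilized and run the same way as the negative-control surface.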

Assay [1] in a line: Binding affinity to biotinylated-MALAT1 RNA (unknown origin) at 200 uM measured after 140 secs by Surface plasmon resonance analysis. Conditions: time 140.0 sec. The method, boiled down:
as §1

The nature of assay [2]: Binding affinity to biotinylated-MALAT1 RNA (unknown origin) by Surface plasmon resonance analysis. The method, boiled down: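 Surface plasmon resonance on MALAT1 RNA that was 3′-biotinylated by pCp-biotin ligation with T4 RNA ligase 1 and immobilized at 300 RU. Compound was flowed at 20 μL/min with 60 s of dissociation. A biotinylated tRNA surface served as the negative control. The dissociation constant was derived from the SPR sensorgram analysis.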

Take `COc1ncccc1CN1CCN(c2ccc(C(N)=O)cc2)CC1`: the result (with tRNA; in assay [1]) was Active.
With `O=C(c1cc(=O)[nH]c2cc(F)ccc12)N1CCCC(N2CCCC2)C1` (stereo unspecified), the outcome in assay [1] was Active.
On to `Cc1ccc(NC(=O)NCC2CCCN(C3CCN(C)CC3)C2)cc1` (stereo unspecified), for which the outcome (with tRNA; in assay [1]) was Active.
With `NCC1Cc2cccc(-c3cc4c(cc3C(N)=O)OCO4)c2O1` (stereo unspecified), the outcome (in the assay on tRNA; in assay [1]) was Active.
As for `NS(=O)(=O)c1ccc(CNC2CCC3(CCNCC3)CC2)cc1`, the outcome with tRNA was inactive. In addition, the outcome in assay [1] was Active. This compound also registered a Kd in assay [2] of 400 µM.
As to `CN1CCC(O)(Cn2cnc3ccc(F)cc3c2=O)CC1`, the outcome in the assay on tRNA was inactive. Besides, the outcome in assay [1] was Active.
Turning to `CCN1CCCC1CNC(=O)CCC1CCN(Cc2cc3ccccc3s2)CC1` (stereo unspecified), the result (in the assay on tRNA; in assay [1]) was Active.
With `c1ccc2sc(C3CCCN(Cc4cc5n(n4)CCCNC5)C3)nc2c1` (stereo unspecified), in the assay on tRNA, the outcome was inactive. In addition, the result in assay [1] was Active.
